Test results reported in ChEMBL document CHEMBL4014357, “Structure-Based Design and Synthesis of Potent and Selective Matrix Metalloproteinase 13 Inhibitors” (J Med Chem, 2017).
The source made the active and inactive calls. The calls are words filed in the database; no cut-off is given here.

Columns and labels:
Furin (Homo sapiens) = Furin (Homo sapiens) (UniProt P09958); test: Inhibition of furin (unknown origin) at 1 uM relative to control
[1] = target: Insulin-degrading enzyme (Homo sapiens) (UniProt P14735); test: Inhibition of IDE (unknown origin) at 1 uM relative to control
Caspase-6 (Homo sapiens) = Caspase-6 (Homo sapiens) (UniProt P55212); test: Inhibition of caspase6 (unknown origin) at 1 uM relative to control
[2] = target: Coagulation factor X (Homo sapiens) (UniProt P00742); test: Inhibition of factor10a (unknown origin) at 1 uM relative to control
Coagulation factor X (Homo sapiens), sequence (P00742 41-179 limits assumed): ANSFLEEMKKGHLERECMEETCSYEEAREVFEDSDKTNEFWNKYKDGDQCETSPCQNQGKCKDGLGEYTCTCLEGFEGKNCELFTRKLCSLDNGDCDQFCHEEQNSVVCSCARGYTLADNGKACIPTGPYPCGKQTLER
Coagulation factor X (Homo sapiens), sequence (P00742 235-488 limits assumed): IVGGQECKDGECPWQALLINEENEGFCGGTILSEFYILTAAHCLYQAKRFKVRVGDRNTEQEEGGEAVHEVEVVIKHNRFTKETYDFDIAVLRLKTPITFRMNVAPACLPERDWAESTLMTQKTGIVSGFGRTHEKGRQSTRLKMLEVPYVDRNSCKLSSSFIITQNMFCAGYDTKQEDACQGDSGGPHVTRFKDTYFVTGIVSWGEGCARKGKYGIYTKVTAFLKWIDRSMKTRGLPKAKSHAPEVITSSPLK

[3] = target: Neprilysin (Homo sapiens) (UniProt P08473); test: Inhibition of neprilysin (unknown origin) at 1 uM relative to control
Neprilysin (Homo sapiens), sequence (P08473 whole entry): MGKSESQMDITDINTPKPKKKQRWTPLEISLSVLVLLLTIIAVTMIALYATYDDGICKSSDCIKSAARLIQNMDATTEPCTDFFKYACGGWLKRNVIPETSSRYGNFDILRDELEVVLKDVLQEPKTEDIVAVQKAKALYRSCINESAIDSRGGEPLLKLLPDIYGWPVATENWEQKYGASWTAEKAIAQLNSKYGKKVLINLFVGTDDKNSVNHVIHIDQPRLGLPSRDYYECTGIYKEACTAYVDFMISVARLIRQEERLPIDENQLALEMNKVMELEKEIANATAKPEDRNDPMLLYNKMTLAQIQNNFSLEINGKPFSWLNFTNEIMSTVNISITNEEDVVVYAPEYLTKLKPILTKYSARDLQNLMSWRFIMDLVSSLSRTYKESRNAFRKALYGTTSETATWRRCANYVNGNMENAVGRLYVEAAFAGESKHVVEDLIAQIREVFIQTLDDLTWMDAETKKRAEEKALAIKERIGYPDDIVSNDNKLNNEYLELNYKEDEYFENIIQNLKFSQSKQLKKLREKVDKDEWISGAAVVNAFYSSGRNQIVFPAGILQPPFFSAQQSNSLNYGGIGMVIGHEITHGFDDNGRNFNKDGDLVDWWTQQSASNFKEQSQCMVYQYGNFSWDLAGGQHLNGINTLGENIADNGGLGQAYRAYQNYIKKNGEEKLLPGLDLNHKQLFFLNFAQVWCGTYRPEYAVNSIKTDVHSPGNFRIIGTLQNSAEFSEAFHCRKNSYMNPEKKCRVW

Caspase-2 (Homo sapiens) = Caspase-2 (Homo sapiens) (UniProt P42575); test: Inhibition of caspase2 (unknown origin) at 1 uM relative to control
[4] = target: Beta-secretase 1 (Homo sapiens) (UniProt P56817); test: Inhibition of BACE1 (unknown origin) at 1 uM relative to control
Beta-secretase 1 (Homo sapiens), sequence (P56817 whole entry): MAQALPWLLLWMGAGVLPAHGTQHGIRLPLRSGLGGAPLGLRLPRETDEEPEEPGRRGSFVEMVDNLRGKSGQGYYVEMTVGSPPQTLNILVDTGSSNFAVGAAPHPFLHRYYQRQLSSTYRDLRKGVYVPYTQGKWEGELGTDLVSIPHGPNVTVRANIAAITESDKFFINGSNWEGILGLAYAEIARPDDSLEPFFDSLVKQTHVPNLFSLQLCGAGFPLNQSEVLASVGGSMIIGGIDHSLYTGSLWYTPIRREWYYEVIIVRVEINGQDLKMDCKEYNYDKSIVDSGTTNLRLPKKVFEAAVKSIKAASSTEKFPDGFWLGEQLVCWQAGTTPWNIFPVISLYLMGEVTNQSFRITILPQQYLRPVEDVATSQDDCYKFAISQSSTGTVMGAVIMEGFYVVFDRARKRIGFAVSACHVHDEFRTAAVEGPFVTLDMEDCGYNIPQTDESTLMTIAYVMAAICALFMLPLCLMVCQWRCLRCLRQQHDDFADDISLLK

Caspase-1 (Homo sapiens) = Caspase-1 (Homo sapiens) (UniProt P29466); test: Inhibition of caspase1 (unknown origin) at 1 uM relative to control
Caspase-1 (Homo sapiens), sequence (P29466 120-297 limits assumed): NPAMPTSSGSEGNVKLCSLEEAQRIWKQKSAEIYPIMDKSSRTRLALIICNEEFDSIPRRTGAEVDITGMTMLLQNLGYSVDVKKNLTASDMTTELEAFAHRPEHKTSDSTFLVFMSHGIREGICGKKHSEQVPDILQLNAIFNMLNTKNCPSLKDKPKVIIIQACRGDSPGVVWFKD
Caspase-1 (Homo sapiens), sequence (P29466 317-404 limits assumed): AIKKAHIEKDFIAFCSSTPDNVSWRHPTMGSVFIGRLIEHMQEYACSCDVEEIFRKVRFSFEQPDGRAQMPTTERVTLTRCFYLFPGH

[5] = target: Disintegrin and metalloproteinase domain-containing protein 10 (Homo sapiens) (UniProt O14672); test: Inhibition of ADAM10 (unknown origin) at 1 uM relative to control
[6] = target: Procathepsin L (Homo sapiens) (UniProt P07711); test: Inhibition of cathepsin-L (unknown origin) at 1 uM relative to control
[7] = target: Cathepsin S (Homo sapiens) (UniProt P25774); test: Inhibition of cathepsin-S (unknown origin) at 1 uM relative to control
Cathepsin S (Homo sapiens), sequence (P25774 115-331 limits assumed): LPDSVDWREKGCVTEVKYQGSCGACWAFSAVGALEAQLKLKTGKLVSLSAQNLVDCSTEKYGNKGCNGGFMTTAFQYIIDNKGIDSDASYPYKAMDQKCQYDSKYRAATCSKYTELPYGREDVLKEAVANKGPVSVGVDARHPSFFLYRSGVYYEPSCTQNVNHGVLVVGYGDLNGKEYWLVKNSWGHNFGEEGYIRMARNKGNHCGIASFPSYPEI

Caspase-7 (Homo sapiens) = Caspase-7 (Homo sapiens) (UniProt P55210); test: Inhibition of caspase7 (unknown origin) at 1 uM relative to control
Caspase-5 (Homo sapiens) = Caspase-5 (Homo sapiens) (UniProt P51878); test: Inhibition of caspase5 (unknown origin) at 1 uM relative to control
[8] = target: Prothrombin (Homo sapiens) (UniProt P00734); test: Inhibition of thrombin (unknown origin) at 1 uM relative to control
[9] = target: Angiotensin-converting enzyme (Homo sapiens) (UniProt P12821); test: Inhibition of ACE (unknown origin) at 1 uM relative to control
Angiotensin-converting enzyme (Homo sapiens), sequence (P12821 whole entry): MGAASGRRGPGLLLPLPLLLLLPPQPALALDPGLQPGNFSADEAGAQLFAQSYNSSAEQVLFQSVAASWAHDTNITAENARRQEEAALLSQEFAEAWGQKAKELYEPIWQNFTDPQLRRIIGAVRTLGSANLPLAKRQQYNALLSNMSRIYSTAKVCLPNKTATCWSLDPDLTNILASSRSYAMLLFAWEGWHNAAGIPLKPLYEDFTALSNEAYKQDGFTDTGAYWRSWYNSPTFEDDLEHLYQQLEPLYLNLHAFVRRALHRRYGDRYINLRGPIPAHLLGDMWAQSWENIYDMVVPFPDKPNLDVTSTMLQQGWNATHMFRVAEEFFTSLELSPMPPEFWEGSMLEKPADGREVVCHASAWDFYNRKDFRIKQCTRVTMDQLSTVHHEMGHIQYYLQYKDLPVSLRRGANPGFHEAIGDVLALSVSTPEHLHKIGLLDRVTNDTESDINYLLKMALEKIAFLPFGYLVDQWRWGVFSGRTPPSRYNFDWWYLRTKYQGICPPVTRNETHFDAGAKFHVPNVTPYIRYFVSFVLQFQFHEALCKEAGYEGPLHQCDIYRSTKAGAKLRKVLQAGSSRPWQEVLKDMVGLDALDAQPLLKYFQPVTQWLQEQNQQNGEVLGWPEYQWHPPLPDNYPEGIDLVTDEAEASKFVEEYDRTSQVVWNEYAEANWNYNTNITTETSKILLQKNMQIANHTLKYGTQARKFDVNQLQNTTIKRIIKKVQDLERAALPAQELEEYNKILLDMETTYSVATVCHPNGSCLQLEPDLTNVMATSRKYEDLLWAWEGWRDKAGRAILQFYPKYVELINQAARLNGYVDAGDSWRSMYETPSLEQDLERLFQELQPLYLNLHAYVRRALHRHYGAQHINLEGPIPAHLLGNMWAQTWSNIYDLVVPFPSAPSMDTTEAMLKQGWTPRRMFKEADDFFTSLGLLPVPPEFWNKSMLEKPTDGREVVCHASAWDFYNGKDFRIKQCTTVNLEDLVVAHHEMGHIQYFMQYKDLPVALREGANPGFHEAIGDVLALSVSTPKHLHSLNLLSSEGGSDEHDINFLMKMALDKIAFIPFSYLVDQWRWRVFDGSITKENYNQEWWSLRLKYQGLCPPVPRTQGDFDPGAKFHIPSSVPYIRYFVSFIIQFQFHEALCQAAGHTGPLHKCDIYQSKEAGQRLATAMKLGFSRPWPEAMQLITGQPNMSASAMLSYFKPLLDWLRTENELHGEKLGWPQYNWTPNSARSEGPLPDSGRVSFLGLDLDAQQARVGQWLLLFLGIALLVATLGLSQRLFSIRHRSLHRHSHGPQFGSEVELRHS

Caspase-3 (Homo sapiens) = Caspase-3 (Homo sapiens) (UniProt P42574); test: Inhibition of caspase3 (unknown origin) at 1 uM relative to control
Caspase-3 (Homo sapiens), sequence (P42574 29-175 limits assumed): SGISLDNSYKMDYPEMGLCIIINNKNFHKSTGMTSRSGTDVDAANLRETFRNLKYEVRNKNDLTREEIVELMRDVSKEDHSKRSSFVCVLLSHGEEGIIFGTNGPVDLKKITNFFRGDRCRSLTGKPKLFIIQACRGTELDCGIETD
Caspase-3 (Homo sapiens), sequence (P42574 176-277 limits assumed): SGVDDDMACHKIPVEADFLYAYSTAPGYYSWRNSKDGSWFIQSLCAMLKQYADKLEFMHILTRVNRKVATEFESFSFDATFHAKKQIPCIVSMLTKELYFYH

[10] = target: Angiotensin-converting enzyme 2 (Homo sapiens) (UniProt Q9BYF1); test: Inhibition of ACE2 (unknown origin) at 1 uM relative to control
[11] = target: Matrilysin (Homo sapiens) (UniProt P09237); test: Inhibition of MMP7 (unknown origin) at 1 uM relative to control
[12] = target: Disintegrin and metalloproteinase domain-containing protein 17 (Homo sapiens) (UniProt P78536); test: Inhibition of TACE (unknown origin) at 1 uM relative to control
[13] = target: Cathepsin K (Homo sapiens) (UniProt P43235); test: Inhibition of cathepsin-K (unknown origin) at 1 uM relative to control
[14] = target: Cathepsin D (Homo sapiens) (UniProt P07339); test: Inhibition of cathepsin-D (unknown origin) at 1 uM relative to control
Cathepsin D (Homo sapiens), sequence (P07339 65-162 limits assumed): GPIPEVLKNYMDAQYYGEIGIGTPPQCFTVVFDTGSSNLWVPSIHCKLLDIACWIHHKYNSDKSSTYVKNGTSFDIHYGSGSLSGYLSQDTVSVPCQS
Cathepsin D (Homo sapiens), sequence (P07339 169-412 limits assumed): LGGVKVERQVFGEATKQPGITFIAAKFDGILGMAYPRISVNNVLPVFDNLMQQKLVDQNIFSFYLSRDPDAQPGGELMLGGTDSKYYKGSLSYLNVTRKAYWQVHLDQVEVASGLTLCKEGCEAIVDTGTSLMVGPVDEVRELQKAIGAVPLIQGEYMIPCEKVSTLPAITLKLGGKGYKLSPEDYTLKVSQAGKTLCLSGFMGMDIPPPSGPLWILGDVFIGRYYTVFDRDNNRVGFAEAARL

[15] = target: Urokinase-type plasminogen activator (Homo sapiens) (UniProt P00749); test: Inhibition of uPA (unknown origin) at 1 uM relative to control
[16] = target: T1, 72 kDa type IV collagenase (Homo sapiens, UniProt P08253); test: Inhibition of recombinant human MMP2 expressed in mouse NSO cells at 200 nM using fTHP-15 as substrate preincubated for 30 mins followed by substrate addition measured immediately by fluorescence assay
Method in brief: (§1)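 Each enzyme was activated per the supplier's protocol and diluted in EAB (50 mM Tris·HCl pH 7.5, 100 mM NaCl, 10 mM CaCl2, 0.05% Brij-35). Compound was tested at a single 200 nM and preincubated with enzyme for 30 min at 25 °C. Adding fTHP-15 started the reaction, with fluorescence read immediately. Inhibition was scored as percent substrate-to-product conversion after 30 min.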

Neutrophil collagenase [17] = target: T2, Neutrophil collagenase (Homo sapiens, UniProt P22894); test: Inhibition of MMP8 (unknown origin) at 200 nM using fTHP-15 as substrate preincubated for 30 mins followed by substrate addition measured immediately by fluorescence assay; method in brief: as §1
Collagenase 3 [18] = target: T3, Collagenase 3 (Homo sapiens, UniProt P45452); test: Inhibition of full length recombinant human MMP13 expressed in mouse NSO cells using fTHP-15 as substrate preincubated for 30 mins followed by substrate addition measured immediately by fluorescence assay
Neutrophil collagenase [19] = target: T2, Neutrophil collagenase; test: Inhibition of MMP8 (unknown origin) using fTHP-15 as substrate preincubated for 30 mins followed by substrate addition measured immediately by fluorescence assay
[20] = target: T1, 72 kDa type IV collagenase; test: Inhibition of recombinant human MMP2 expressed in mouse NSO cells using fTHP-15 as substrate preincubated for 30 mins followed by substrate addition measured immediately by fluorescence assay
[21] = target: Matrix metalloproteinase-14 (Homo sapiens, UniProt P50281); test: Inhibition of recombinant human MMP14 using fTHP-15 as substrate preincubated for 30 mins followed by substrate addition measured immediately by fluorescence assay
[22] = target: Matrix metalloproteinase-9 (Homo sapiens, UniProt P14780); test: Inhibition of MMP9 (unknown origin) using fTHP-15 as substrate preincubated for 30 mins followed by substrate addition measured immediately by fluorescence assay
Collagenase 3 [23] = target: T3, Collagenase 3; test: Inhibition of full length recombinant human MMP13 expressed in mouse NSO cells using varying levels of fTHP-15 as substrate preincubated for 30 mins followed by substrate addition measured immediately by Lineweaver-Burk plot analysis

Furin (Homo sapiens), sequence (P09958 whole entry): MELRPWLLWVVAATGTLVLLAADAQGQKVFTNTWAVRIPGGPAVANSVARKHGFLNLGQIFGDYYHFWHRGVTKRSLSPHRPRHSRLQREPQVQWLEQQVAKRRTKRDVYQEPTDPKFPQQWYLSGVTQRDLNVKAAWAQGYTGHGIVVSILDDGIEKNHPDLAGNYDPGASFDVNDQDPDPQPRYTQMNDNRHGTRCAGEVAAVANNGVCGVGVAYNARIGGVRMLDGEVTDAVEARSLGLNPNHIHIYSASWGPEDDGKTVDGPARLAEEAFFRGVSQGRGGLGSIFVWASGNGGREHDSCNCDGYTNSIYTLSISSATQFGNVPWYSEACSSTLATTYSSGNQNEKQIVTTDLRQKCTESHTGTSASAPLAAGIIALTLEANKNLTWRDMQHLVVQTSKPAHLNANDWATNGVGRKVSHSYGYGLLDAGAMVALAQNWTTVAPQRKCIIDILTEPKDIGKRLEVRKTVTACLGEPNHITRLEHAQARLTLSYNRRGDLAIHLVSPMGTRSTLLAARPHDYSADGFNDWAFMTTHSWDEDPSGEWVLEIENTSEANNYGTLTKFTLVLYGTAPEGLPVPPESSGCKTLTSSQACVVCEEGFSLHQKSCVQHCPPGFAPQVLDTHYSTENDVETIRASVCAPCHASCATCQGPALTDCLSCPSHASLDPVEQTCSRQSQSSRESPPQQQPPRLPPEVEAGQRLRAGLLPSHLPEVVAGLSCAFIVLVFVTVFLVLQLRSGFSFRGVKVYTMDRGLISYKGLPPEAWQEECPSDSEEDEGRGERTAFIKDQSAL

NCCNS(=O)(=O)c1ccc(-c2ccc(CSc3nc4c(c(=O)[nH]3)CCC4)cc2)cc1
inhibition (Furin (Homo sapiens)): 0%
inhibition [1]: 0%
inhibition (Caspase-6 (Homo sapiens)): 0%
inhibition [2]: 3%
inhibition [3]: 3%
inhibition (Caspase-2 (Homo sapiens)): 0%
inhibition [4]: 1%
inhibition (Caspase-1 (Homo sapiens)): 1%
inhibition [5]: 0%
inhibition [6]: 9%
inhibition [7]: 12%
inhibition (Caspase-7 (Homo sapiens)): 1%
inhibition (Caspase-5 (Homo sapiens)): 0%
inhibition [8]: -3%
inhibition [9]: 7%
inhibition (Caspase-3 (Homo sapiens)): 0%
inhibition [10]: 1%
inhibition [11]: 7%
inhibition [12]: 4%
inhibition [13]: 0%
inhibition [14]: 3%
inhibition [15]: 3%

CNC(=O)[C@@H](NC(=O)c1ccc(-c2ccc(CSc3nc4c(c(=O)[nH]3)CCC4)cc2)o1)C(C)C
inhibition [16]: Active
inhibition (Neutrophil collagenase [17]): Active
IC50 (Collagenase 3 [18]): 9.4 nM

O=c1[nH]c(SCc2ccc(-c3ccc(S(=O)(=O)NCCO)cc3)cc2)nc2c1CCC2
IC50 (Neutrophil collagenase [19]): > 5000 nM
IC50 [20]: > 5000 nM
IC50 [21]: > 10000 nM
IC50 [22]: > 10000 nM

CC(C)[C@@H](NS(=O)(=O)c1ccc(-c2ccc(CSc3nc4c(c(=O)[nH]3)CCC4)cc2)cc1)C(=O)O
IC50 (Collagenase 3 [18]): 7 nM

CNC(=O)[C@@H](NC(=O)c1ccc(-c2ccc(CSc3nc4c(c(=O)[nH]3)CCC4)c(F)c2)o1)C(C)C
inhibition (Furin (Homo sapiens)): 0%
inhibition [1]: 0%
inhibition (Caspase-6 (Homo sapiens)): 0%
inhibition [2]: 0%
inhibition [3]: -6%
inhibition (Caspase-2 (Homo sapiens)): 0%
inhibition [4]: 0%
inhibition (Caspase-1 (Homo sapiens)): 0%
inhibition [5]: 0%
inhibition [6]: 7%
inhibition [7]: 2%
inhibition (Caspase-7 (Homo sapiens)): 8%
inhibition (Caspase-5 (Homo sapiens)): 0%
inhibition [8]: -8%
inhibition [9]: 0%
inhibition (Caspase-3 (Homo sapiens)): 0%
inhibition [10]: 0%
inhibition [11]: 4%
inhibition [12]: -3%
inhibition [13]: 2%
inhibition [14]: 0%
inhibition [15]: 1%

Cc1ccc(CSc2nc(O)c3c(n2)CCC3)cc1
Ki (Collagenase 3 [23]): 800 nM

CNC(=O)[C@H](NC(=O)c1ccc(-c2ccc(CSc3nc4c(c(=O)[nH]3)CCC4)cc2)o1)C(C)C
IC50 (Collagenase 3 [18]): 356 nM
